Reference: article PMC6923801 (Journal of medicinal chemistry, 2019)

Legend:
[1] = tested on: 48 common GPCRs, ion channels, and transporters; experiment: Radioligand binding panel of 48 common drug targets
In short: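 Binding profiling was done by the NIMH PDSP. Targets were first tested at 10 μM in quadruplicate. pKi values were determined for targets with ≥50% inhibition, from at least three independent assays, each in triplicate.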

human GPR68 = human GPR68 (Homo sapiens, UniProt Q15743); experiment: GloSensor cAMP assay, proton-mediated Gs-cAMP production at human GPR68; format: cell-based; conditions: for Log (α): affinity cooperativity; for Log (α) / Log (β): human GPR68, HEK293T, Gs-cAMP; for Log (α) / −Log (KB) / Log (αβ/KB) / Log (β): mean ± SEM; for −Log (KB): allosteric binding affinity from functional assay; for −Log (KB) / Log (αβ/KB) / Δ / fold increased allosteric activity (log(αβ/KB)) compared to 1: human GPR68; for Log (αβ/KB): allosteric index; for Δ: difference of Log(αβ/KB) from that of 1; for Log (β): efficacy cooperativity; for PAM activity at GPR68: inactive analogues
human GPR68, sequence (Q15743 whole entry): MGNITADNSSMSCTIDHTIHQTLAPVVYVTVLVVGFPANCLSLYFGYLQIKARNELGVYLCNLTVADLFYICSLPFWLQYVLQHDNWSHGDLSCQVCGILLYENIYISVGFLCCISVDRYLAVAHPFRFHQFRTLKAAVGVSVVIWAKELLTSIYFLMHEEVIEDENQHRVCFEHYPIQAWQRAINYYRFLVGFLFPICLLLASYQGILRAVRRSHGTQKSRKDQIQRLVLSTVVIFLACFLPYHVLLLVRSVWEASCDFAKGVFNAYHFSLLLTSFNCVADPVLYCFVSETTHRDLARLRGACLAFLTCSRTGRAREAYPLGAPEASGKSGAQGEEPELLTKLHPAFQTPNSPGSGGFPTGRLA
In short: (§1)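 HEK293T cells were transiently transfected with receptor and GloSensor cAMP plasmids, overnight (16–20 h). Cells were plated on poly-L-Lys in DMEM + 1% dFBS for 6–24 h, then loaded with 3.5 mM luciferin (HBSS, 20 mM TAPS, pH 8.40) for 1 h at 37 °C. Drug was applied in Ca/Mg-free HBSS pH buffers (MES 5.60–6.70, HEPES 6.80–8.20, TAPS 8.30–8.60) with 10 μM Ro 20-1724. Luminescence was read at 20–30 min.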

[2] = tested on: human GPCRome (318 GPCRs); experiment: PRESTO-Tango GPCRome off-target agonist screen; format: cell-based; conditions: 1 μM
In short: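 HTLA cells were plated in DMEM + 2% dFBS overnight, then transfected overnight with receptor Tango constructs (15 ng/well) by in-plate PEI. Test compound was added without medium change and left overnight. Bright-Glo luminescence was read after 20 min at room temperature and expressed as fold of basal, using quadruplicate basal and sample wells. Controls were D2 with 100 nM quinpirole and untransfected cells.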

[3] = Mouse pharmacokinetic study; format: in vivo; conditions: mice, single 25 mg/kg IP
In short: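 Nine male Swiss Albino mice received one intraperitoneal dose of 25 mg/kg. Vehicle was 5% N-methyl-2-pyrrolidone, 5% Solutol HS-15 and 90% normal saline. Plasma and brain were sampled at 0.5, 1.0 and 2.0 h. Concentrations are averages of three mice per time point ± SEM.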

5-HT2B receptors = 5-HT2B receptors (Homo sapiens, UniProt P41595); experiment: Calcium release functional assay at 5-HT2B receptors; format: cell-based
5-HT2B receptors, sequence (P41595 whole entry): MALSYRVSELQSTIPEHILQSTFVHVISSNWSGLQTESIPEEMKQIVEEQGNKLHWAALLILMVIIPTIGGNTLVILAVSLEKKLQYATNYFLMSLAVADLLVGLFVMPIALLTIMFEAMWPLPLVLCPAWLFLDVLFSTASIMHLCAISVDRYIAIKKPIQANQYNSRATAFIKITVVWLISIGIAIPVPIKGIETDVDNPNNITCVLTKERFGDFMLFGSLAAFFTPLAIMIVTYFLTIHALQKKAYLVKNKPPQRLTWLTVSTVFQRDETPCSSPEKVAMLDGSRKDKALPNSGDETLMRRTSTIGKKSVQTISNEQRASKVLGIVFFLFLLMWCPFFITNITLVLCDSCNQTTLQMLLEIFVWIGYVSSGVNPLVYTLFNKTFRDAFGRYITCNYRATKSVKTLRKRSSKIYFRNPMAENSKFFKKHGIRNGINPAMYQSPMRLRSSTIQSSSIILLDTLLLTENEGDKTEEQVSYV
In short: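 HEK293 cells stably expressing 5-HT2B were plated in DMEM with 1% dFBS overnight (16–20 h). They were loaded with Fluo-4 Direct dye for 1 h at 37 °C in HBSS with 20 mM HEPES and 2.5 mM probenecid, pH 7.40. Drug dilutions contained 1 mg/mL BSA and 0.1 mg/mL ascorbic acid. Fluorescence was read 1/s for 2 min, with 10 s baseline. Read-out was peak fold of basal within the first minute.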

MT1 receptor = MT1 receptor (Homo sapiens, UniProt P48039); experiment: Tango arrestin recruitment concentration response, MT1; format: cell-based
MT1 receptor, sequence (P48039 whole entry): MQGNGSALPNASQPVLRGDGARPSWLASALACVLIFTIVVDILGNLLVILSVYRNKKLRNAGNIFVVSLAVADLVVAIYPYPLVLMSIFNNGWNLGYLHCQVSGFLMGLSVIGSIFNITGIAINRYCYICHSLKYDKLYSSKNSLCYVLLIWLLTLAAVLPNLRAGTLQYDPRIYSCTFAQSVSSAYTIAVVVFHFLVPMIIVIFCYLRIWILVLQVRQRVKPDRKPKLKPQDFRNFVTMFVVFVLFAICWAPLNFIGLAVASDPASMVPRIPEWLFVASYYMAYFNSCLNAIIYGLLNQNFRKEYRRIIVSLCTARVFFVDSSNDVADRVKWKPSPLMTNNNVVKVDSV
In short: (§2)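 HTLA cells were transfected overnight with receptor DNA in DMEM + 10% FBS, then plated on poly-L-Lys in DMEM + 1% dFBS. Test compound was added 6 h later and incubated overnight (16–20 h). After removal of medium, Bright-Glo reagent was added and luminescence counted.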

GPR4 [4] = molecular target: T1, GPR4 (Homo sapiens, UniProt P46093); experiment: GloSensor cAMP assay at GPR4; format: cell-based; conditions: proton concentration-response with increasing modulator
T1 sequence (P46093 whole entry): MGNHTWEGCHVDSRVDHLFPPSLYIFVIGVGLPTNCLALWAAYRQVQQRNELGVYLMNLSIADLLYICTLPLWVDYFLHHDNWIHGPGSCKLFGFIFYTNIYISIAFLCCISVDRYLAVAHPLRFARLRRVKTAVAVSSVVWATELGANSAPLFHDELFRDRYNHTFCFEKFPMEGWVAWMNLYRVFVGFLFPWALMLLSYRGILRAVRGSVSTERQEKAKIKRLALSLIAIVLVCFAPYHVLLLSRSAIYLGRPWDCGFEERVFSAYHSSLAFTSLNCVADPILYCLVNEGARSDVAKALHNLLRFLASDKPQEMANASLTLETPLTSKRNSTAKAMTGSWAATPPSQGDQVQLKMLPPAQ
In short: as §1

mouse GPR68 = mouse GPR68 (Mus musculus, UniProt Q8BFQ3); experiment: GloSensor cAMP assay at mouse GPR68; format: cell-based; conditions: for Δ: difference of Log(αβ/KB) at mouse GPR68 from the corresponding values at human GPR68
mouse GPR68, sequence (Q8BFQ3 whole entry): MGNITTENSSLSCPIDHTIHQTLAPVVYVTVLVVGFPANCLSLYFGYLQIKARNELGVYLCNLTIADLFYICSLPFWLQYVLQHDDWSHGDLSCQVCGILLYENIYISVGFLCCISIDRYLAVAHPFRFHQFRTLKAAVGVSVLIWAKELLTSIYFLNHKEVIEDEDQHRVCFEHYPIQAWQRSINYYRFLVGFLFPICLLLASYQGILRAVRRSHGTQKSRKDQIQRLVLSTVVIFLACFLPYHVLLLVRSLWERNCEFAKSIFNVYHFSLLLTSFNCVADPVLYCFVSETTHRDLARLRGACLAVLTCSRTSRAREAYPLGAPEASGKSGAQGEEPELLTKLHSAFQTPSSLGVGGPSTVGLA
In short: as §1

GPR65 [5] = molecular target: T2, GPR65 (Homo sapiens, UniProt Q8IYL9); experiment: GloSensor cAMP assay at GPR65; format: cell-based; conditions: proton concentration-response with increasing modulator
T2 sequence (Q8IYL9 whole entry): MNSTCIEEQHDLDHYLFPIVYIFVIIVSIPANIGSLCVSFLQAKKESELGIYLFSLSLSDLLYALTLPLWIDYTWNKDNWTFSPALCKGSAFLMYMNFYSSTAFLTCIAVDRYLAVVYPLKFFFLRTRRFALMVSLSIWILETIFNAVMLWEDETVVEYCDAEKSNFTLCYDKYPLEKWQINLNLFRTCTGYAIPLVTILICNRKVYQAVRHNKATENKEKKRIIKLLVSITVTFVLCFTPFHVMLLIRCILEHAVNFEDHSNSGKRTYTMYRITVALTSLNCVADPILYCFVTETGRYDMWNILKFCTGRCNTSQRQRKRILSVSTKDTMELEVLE
In short: as §1

GPR65 [6] = molecular target: T2, GPR65; conditions: cited from earlier work
GPR4 [7] = molecular target: T1, GPR4; conditions: cited from earlier work
[8] = molecular target: atypical chemokine receptor 3 (ACKR3) (Homo sapiens, UniProt P25106); experiment: Tango arrestin recruitment concentration response, ACKR3; format: cell-based
atypical chemokine receptor 3 (ACKR3), sequence (P25106 whole entry): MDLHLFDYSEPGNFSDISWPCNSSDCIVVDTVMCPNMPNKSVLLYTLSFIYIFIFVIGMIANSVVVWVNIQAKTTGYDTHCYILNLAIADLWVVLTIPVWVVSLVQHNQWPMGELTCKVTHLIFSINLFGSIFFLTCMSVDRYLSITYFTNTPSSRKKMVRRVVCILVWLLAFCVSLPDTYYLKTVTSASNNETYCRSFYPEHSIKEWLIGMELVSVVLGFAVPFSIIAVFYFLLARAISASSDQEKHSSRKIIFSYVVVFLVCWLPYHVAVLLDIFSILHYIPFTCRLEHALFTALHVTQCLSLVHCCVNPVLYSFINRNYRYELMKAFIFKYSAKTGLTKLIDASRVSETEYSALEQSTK
In short: as §2

## CN(C)c1nc(NCc2ccccc2)nc(-c2ccccc2CO)n1 [Compound 7, (2-(4-(Benzylamino)-6-(dimethylamino)-1,3,5-triazin-2-yl)-phenyl)methanol]
[1]
  binding affinity to common drug targets: minimal binding affinities
Human GPR68
  Log (α): Inactive
  −Log (KB): Inactive
  Log (αβ/KB): Inactive
  Δ: Inactive
  Log (β): Inactive
  PAM activity at GPR68: do not show PAM activity
[2]
  off-target agonist activity at human GPCRome: no off-target agonist activity

## Nc1nc(NCc2ccc(Oc3ccccc3)cc2)nc(-c2c(F)cccc2CO)n1 [Compound 71, (2-(4-Amino-6-((4-phenoxybenzyl)amino)-1,3,5-triazin-2-yl)-3-fluorophenyl)methanol]
[3]
  bioavailability: bioavailable
  blood-brain barrier penetration: can readily cross the BBB
  clinical signs: no clinical signs observed
  time high exposure levels in plasma and brain were maintained: 2 h
Human GPR68
  Kb: 1.41 µM
  Δ: 1.52
  fold increased allosteric activity (log(αβ/KB)) compared to 1: 33 fold
5-HT2B receptors
  agonist activity at 5-HT2B receptors: no agonist activity
MT1 receptor
  agonist type at MT1: weak full agonist
GPR4 [4]
  PAM activity at GPR4: no PAM activity
Mouse GPR68
  Kb: 7.59 µM
[2]
  off-target agonist activity at human GPCRome: agonist activity only at the MT1 and MT2 receptors
GPR65 [5]
  PAM activity at GPR65: weak potentiation of proton activity at GPR65 only at high concentrations

## Nc1nc(NCc2ccccc2)nc(-c2ccccc2CO)n1 [Compound 1]
Human GPR68
  Kb: 44.7 µM
  Δ: 0.00
GPR65 [6]
  activity at GPR65: no activity
Mouse GPR68
  Kb: 74.1 µM
  Δ: −0.34
GPR4 [7]
  activity at GPR4: no activity

## Nc1nc(NCCCc2ccccc2)nc(-c2cc(Cl)ccc2CO)n1 [Compound 78, (2-(4-Amino-6-((3-phenylpropyl)amino)-1,3,5-triazin-2-yl)-4-chlorophenyl)methanol]
Human GPR68
  Kb: 4.47 µM
  Δ: 1.07
  fold increased allosteric activity (log(αβ/KB)) compared to 1: approximately 10 fold
5-HT2B receptors
  agonist activity at 5-HT2B receptors: no agonist activity
GPR4 [4]
  PAM activity at GPR4: no effect or weak activity only at high concentrations
Mouse GPR68
  Kb: 13.8 µM
  Δ: −0.40
[2]
  off-target agonist activity at human GPCRome: agonist activity at an atypical chemokine receptor 3 (ACKR3)
[8]
  agonist type at ACKR3: full agonist activities
GPR65 [5]
  PAM activity at GPR65: no effect or weak activity only at high concentrations

## Nc1nc(NCCc2ccccc2)nc(-c2cc(Cl)ccc2CO)n1 [Compound 77, (2-(4-Amino-6-(phenethylamino)-1,3,5-triazin-2-yl)-4-chlorophenyl)methanol]
Human GPR68
  Kb: 7.24 µM
  Δ: 0.95
  fold increased allosteric activity (log(αβ/KB)) compared to 1: approximately 10 fold
5-HT2B receptors
  agonist activity at 5-HT2B receptors: no agonist activity
GPR4 [4]
  PAM activity at GPR4: no effect or weak activity only at high concentrations
Mouse GPR68
  Kb: 19.1 µM
  Δ: −0.34
[2]
  off-target agonist activity at human GPCRome: agonist activity at an atypical chemokine receptor 3 (ACKR3)
[8]
  agonist type at ACKR3: full agonist activities
GPR65 [5]
  PAM activity at GPR65: no effect or weak activity only at high concentrations

## CC(=O)c1cccc(-c2nc(N)nc(NCc3ccccc3)n2)c1 [Compound 21, 1-(3-(4-Amino-6-(benzylamino)-1,3,5-triazin-2-yl)phenyl)ethan-1-one]
[1]
  binding affinity to common drug targets: minimal binding affinities
Human GPR68
  Log (α): Inactive
  −Log (KB): Inactive
  Log (αβ/KB): Inactive
  Δ: Inactive
  Log (β): Inactive
  PAM activity at GPR68: do not show PAM activity
[2]
  off-target agonist activity at human GPCRome: no off-target agonist activity
